Measurements collected from several papers.
Compare with care: the assays were run in different laboratories.
Target: Carbonic anhydrase 2 (CA2, Homo sapiens, UniProt P00918)
Read-out: enzyme activity
Action: inhibitor
Method: absorbance

SMILES	conditions	IC50 [nM]
OCCOCCN1CCN(C(c2ccccc2)c2ccc(Cl)cc2)CC1 (centres unmarked)	pH 7.4	18200
NS(=O)(=O)c1ccc(-c2ccc(Nc3ccc(F)c(Cl)c3)cc2)cc1	–	380
C[C@H]1c2cccc(O)c2C(=O)C2=C(O)[C@]3(O)C(=O)C(C(N)=O)=C(O)[C@@H](N(C)C)[C@@H]3[C@@H](O)[C@@H]21	pH 7.4	14200
CN1CCN(c2nc(-c3cc4cc(Br)ccc4oc3=O)cs2)CC1	–	4120
OC1CCN(c2ccc(/C=N/NC(=S)NCCc3ccccc3)cc2)CC1	–	641
CS(=O)(=O)Nc1ccc(Nc2nc(-c3cc4cc(Br)ccc4oc3=O)cs2)cc1Oc1ccccc1	–	380
Cc1cccc(C)c1NC(=S)N/N=C/c1ccc(N2CCC(O)CC2)cc1	–	424
CC1=C(/C=C/C(C)=C/C=C/C(C)=C\C(=O)O)C(C)(C)CCC1	pH 7.4	10900
NS(=O)(=O)c1ccc(-c2ccc(Nc3ccc(Cl)cc3)cc2)cc1	–	2110
OC1CCN(c2ccc(/C=N/NC(=S)NC3CCCCC3)cc2)CC1	–	465
NS(=O)(=O)c1cccc(Nc2nc(-c3cc4cc(Br)ccc4oc3=O)cs2)c1	–	680
